# Measurements reported in ChEMBL document CHEMBL3872285, “Discovery of a Potent, Selective, and Orally Available PI3Kδ Inhibitor for the Treatment of Inflammatory Diseases” (ACS Med Chem Lett, 2017).
# Key:
# [1] = Apparent permeability of compound at 20 uM after 5 hrs by PAMPA; type: ADME
# [2] = Drug metabolism in human liver microsomes assessed as disappearance of parent compound at 5 uM after 30 mins in presence of NADPH by UPLC-MS/MS analysis
# [3] = biological target: Cytochrome P450 2D6 (Homo sapiens, UniProt P10635); assay: Inhibition of CYP2D6 in human liver microsomes assessed as reduction in dextromethorphan O-demethylation at 1 to 25 uM by UPLC-MS/MS analysis; type: ADME
# Sequence of Cytochrome P450 2D6 (P10635 whole entry): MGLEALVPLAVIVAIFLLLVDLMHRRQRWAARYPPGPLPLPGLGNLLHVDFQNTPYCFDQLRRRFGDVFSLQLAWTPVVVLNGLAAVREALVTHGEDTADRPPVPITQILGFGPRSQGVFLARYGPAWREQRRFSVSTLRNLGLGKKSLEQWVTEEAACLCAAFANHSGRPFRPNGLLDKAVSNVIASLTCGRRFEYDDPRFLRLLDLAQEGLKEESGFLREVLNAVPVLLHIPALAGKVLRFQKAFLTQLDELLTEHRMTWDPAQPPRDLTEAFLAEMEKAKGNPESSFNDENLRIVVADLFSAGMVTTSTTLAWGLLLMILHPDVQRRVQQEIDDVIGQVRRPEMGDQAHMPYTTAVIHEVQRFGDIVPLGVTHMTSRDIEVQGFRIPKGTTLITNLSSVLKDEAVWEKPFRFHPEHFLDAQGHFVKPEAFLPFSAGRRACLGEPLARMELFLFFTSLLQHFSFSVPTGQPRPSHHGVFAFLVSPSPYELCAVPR
# [4] = Apparent volume of distribution in Beagle dog at 1 mg/kg, iv through bolus administration; type: ADME, organism-based, Canis lupus familiaris; settings: in vivo, read-out: Vz
# [5] = biological target: Cytochrome P450 3A4 (Homo sapiens, UniProt P08684); assay: Inhibition of CYP3A4 in human liver microsomes assessed as reduction in testosterone 6beta-hydroxylation at 1 to 25 uM by UPLC-MS/MS analysis; type: ADME
# Sequence of Cytochrome P450 3A4 (P08684 whole entry): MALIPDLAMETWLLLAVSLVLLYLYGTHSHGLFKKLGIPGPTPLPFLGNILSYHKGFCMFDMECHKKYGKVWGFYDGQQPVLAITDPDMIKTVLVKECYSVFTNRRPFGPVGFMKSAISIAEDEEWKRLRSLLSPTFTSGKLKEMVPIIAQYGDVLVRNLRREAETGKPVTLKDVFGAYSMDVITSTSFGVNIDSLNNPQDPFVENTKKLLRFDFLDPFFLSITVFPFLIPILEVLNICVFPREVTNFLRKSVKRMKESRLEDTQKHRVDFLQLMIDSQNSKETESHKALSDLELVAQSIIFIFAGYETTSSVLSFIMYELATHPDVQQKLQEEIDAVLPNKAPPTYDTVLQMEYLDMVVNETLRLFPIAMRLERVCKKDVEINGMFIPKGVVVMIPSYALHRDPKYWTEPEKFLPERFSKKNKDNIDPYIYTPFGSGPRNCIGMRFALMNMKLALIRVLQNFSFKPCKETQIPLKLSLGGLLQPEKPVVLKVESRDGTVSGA
# [6] = Protein binding in mouse plasma at 1uM by LC-MS/MS analysis; type: ADME, cell-free; settings: read-out: PPB
# [7] = Protein binding in dog plasma at 1 uM by LC-MS/MS analysis; type: ADME, cell-free, Canis lupus familiaris; settings: read-out: PPB
# [8] = Oral bioavailability in Wistar rat at 1 mg/kg administered via gavage; type: ADME, organism-based; settings: in vivo
# [9] = biological target: PI3-kinase p110-alpha/p85-alpha (Homo sapiens, UniProt P42336); assay: Inhibition of full length recombinant human N-terminal His6-tagged PI3K p110alpha/human p85alpha expressed in baculovirus infected Sf21 insect cells using PIP2 as substrate preincubated for 30 mins followed by substrate addition by HTRF assay
# Procedure, shortened: (§1)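 Recombinant human class I PI3K isoform, HTRF readout. ATP held at the Km of the enzyme. Compound preincubated with enzyme for 30 min. PIP3 product detected by its displacement of biotin-PIP3 from an energy-transfer complex.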
# [10] = biological target: T1, Cytochrome P450 1A2 (Homo sapiens, UniProt P05177); assay: Inhibition of CYP1A2 in human liver microsomes assessed as reduction in Ethoxyresorufin O-deethylation at 1 to 25 uM by UPLC-MS/MS analysis; type: ADME
# T1 sequence (P05177 whole entry): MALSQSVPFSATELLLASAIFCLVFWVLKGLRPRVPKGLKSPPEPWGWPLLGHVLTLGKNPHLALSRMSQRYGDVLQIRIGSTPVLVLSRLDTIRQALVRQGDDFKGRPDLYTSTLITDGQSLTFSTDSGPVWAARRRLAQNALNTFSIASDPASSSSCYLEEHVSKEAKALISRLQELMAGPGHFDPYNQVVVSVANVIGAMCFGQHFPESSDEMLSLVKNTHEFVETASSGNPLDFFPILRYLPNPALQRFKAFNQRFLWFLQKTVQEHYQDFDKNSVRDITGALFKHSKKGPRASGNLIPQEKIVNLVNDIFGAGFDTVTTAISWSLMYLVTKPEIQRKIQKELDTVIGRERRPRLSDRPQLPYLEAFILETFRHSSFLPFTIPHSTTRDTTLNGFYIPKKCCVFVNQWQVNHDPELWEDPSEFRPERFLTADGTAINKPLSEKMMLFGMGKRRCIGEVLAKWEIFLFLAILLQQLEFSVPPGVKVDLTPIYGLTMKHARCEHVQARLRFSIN
# [11] = Half life in Wistar rat at 1 mg/kg, iv; type: ADME, organism-based; settings: in vivo
# [12] = Clearance in Wistar rat at 1 mg/kg, iv; settings: in vivo
# [13] = biological target: PI3-kinase p110-delta/p85-alpha (Homo sapiens, UniProt O00329); assay: Inhibition of full length recombinant human N-terminal His6-tagged PI3K p110delta/human p85alpha expressed in baculovirus infected sf21 cells using PIP2 as substrate preincubated for 30 mins followed by substrate addition by HTRF assay
# Sequence of PI3-kinase p110-delta/p85-alpha (P27986 whole entry): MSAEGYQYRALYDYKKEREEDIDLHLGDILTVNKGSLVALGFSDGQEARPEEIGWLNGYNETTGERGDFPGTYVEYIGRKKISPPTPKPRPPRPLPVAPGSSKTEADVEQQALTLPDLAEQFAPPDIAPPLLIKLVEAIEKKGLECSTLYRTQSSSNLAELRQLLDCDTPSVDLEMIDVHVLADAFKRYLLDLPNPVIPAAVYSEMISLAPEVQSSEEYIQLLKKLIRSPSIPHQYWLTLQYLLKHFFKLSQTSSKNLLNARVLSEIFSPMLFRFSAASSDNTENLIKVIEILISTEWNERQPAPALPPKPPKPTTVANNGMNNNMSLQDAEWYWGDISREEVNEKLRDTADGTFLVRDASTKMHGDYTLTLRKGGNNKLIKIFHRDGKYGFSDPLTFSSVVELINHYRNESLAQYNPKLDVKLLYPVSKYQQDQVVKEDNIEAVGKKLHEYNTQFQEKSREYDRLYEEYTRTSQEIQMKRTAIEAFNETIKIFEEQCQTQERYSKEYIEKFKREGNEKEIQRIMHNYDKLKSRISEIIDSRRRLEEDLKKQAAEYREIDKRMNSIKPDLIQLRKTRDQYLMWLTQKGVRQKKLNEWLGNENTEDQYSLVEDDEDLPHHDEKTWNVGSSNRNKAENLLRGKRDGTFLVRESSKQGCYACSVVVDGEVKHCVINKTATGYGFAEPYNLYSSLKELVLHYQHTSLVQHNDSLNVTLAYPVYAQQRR
# Sequence of PI3-kinase p110-delta/p85-alpha (O00329 whole entry): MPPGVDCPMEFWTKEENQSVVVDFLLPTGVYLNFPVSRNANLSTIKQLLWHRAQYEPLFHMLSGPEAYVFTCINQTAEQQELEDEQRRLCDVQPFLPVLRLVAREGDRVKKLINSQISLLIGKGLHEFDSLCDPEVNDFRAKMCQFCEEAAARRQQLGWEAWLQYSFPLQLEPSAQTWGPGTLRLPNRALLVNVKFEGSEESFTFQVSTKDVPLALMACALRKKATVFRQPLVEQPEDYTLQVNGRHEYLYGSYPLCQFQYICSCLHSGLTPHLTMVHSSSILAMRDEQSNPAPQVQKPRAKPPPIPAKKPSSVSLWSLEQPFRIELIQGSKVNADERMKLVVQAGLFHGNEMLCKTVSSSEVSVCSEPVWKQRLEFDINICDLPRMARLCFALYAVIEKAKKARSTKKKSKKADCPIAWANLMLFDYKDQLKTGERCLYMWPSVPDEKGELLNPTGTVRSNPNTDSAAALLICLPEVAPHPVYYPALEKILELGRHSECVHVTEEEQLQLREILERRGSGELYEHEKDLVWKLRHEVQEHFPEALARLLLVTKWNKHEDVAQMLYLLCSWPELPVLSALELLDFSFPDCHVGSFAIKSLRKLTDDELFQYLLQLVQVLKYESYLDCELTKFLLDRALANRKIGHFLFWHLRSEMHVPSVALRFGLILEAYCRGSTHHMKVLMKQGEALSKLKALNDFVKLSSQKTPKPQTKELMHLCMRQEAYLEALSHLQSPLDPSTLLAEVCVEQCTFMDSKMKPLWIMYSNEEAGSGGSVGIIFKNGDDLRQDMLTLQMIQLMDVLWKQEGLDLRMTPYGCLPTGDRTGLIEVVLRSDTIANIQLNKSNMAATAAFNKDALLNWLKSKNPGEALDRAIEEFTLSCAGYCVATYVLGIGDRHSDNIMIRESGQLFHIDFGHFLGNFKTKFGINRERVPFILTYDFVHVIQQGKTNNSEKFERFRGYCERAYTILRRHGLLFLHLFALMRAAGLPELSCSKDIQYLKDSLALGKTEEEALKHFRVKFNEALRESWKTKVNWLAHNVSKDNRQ
# [14] = Protein binding in human plasma at 1 uM by LC-MS/MS analysis; type: ADME, cell-free; settings: read-out: PPB
# Procedure, shortened: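 Binding measured by equilibrium dialysis at 37 °C, compound at 1 µM in human plasma; percent bound reported as mean.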
# [15] = test system: Rattus norvegicus; assay: In vivo inhibition of PI3Kdelta in Wistar rat assessed as reduction in ConA-induced increase in plasma IL2 production administered through oral gavage 1 hr prior to ConA measured 90 mins post ConA challenge by ELISA; type: functional; settings: read-out: ID50 (the source's name)
# [16] = AUC in Wistar rat at 1 mg/kg, iv; type: ADME, organism-based; settings: in vivo
# Procedure, shortened: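 Wistar rats received a single 1 mg/kg intravenous dose. Plasma samples were collected and AUC was calculated from them, along with half-life, clearance and steady-state volume of distribution. Values are means of two animals (n=2).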
# [17] = Clearance in Beagle dog at 1 mg/kg, iv through bolus administration; settings: in vivo
# [18] = Half life in Beagle dog at 1 mg/kg, iv through bolus administration; type: ADME, organism-based, Canis lupus familiaris; settings: in vivo
# [19] = biological target: Cytochrome P450 2C9 (Homo sapiens, UniProt P11712); assay: Inhibition of CYP2C9 in human liver microsomes assessed as reduction in diclofenac 4-hydroxylation at 1 to 25 uM by UPLC-MS/MS analysis; type: ADME
# Sequence of Cytochrome P450 2C9 (P11712 whole entry): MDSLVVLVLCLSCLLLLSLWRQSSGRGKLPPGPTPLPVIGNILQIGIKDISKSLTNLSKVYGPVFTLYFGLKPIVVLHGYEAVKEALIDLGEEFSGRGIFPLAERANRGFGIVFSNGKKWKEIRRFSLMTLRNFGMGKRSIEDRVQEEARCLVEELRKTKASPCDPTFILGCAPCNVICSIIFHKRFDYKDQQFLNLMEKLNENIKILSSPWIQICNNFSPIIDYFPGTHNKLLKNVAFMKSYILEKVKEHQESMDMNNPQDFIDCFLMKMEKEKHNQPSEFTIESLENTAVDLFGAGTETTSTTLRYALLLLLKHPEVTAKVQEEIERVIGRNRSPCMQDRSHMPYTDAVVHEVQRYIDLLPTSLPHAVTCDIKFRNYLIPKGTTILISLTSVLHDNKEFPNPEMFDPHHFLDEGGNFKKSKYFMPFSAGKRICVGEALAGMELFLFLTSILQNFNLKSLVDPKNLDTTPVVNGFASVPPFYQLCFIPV
# [20] = Apparent volume of distribution in Wistar rat at 1 mg/kg, iv; type: ADME, organism-based; settings: in vivo, read-out: Vz
# [21] = Drug metabolism in rat liver microsomes assessed as disappearance of parent compound at 5 uM after 30 mins in presence of NADPH by UPLC-MS/MS analysis
# [22] = test system: Rattus norvegicus; assay: Anti-inflammatory activity in Brown Norway rat assessed as reduction in OVA-induced eosinophil infilteration to bronchoalveolar lavage administered orally bid 1 hr prior to OVA challenge on day 14 and 6 hrs post OVA challenge on day 21 measured 24 hrs post last OVA challenge by microscopic method; type: functional
# [23] = Stability in human plasma at 5 uM up to 24 hrs by UPLC-MS/MS analysis; type: ADME, cell-free; settings: read-out: Stability
# Procedure, shortened: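 Compound incubated at 2 µg/ml in plasma (sodium heparin anticoagulant) at 37 °C for 24 h; percent remaining reported.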
# [24] = AUC in Beagle dog at 1 mg/kg, iv through bolus administration; type: ADME, organism-based, Canis lupus familiaris; settings: in vivo
# [25] = biological target: Cytochrome P450 2C19 (Homo sapiens, UniProt P33261); assay: Inhibition of CYP2C19 in human liver microsomes assessed as reduction in S-mephenytoin-4-hydroxylation at 1 to 25 uM by UPLC-MS/MS analysis; type: ADME
# Sequence of Cytochrome P450 2C19 (P33261 whole entry): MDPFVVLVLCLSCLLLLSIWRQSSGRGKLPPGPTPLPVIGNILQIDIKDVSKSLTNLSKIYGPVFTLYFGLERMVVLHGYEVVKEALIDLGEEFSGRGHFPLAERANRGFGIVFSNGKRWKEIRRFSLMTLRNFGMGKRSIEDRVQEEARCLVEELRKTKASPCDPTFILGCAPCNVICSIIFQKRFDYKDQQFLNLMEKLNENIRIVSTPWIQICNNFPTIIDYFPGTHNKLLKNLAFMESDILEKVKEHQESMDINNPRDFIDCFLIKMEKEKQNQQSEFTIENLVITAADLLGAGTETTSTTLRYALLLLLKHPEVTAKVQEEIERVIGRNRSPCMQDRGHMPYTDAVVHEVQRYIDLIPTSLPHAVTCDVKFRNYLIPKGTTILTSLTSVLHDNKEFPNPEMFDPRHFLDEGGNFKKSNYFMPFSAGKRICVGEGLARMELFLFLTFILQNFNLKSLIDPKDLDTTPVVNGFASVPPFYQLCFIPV
# [26] = Oral bioavailability in Beagle dog at 1 mg/kg administered via gavage; type: ADME, organism-based, Canis lupus familiaris; settings: in vivo
# [27] = biological target: PI3K p110 beta/p85 alpha (Homo sapiens, UniProt P42338); assay: Inhibition of full length recombinant human N-terminal […]-tagged PI3K p110beta/full length human p85alpha expressed in baculovirus infected Sf21 insect cells using PIP2 as substrate preincubated for 30 mins followed by substrate addition by HTRF assay; procedure, shortened: as §1
# Sequence of PI3K p110 beta/p85 alpha (P27986 whole entry): as the sequence (P27986 whole entry) above
# Sequence of PI3K p110 beta/p85 alpha (P42338 whole entry): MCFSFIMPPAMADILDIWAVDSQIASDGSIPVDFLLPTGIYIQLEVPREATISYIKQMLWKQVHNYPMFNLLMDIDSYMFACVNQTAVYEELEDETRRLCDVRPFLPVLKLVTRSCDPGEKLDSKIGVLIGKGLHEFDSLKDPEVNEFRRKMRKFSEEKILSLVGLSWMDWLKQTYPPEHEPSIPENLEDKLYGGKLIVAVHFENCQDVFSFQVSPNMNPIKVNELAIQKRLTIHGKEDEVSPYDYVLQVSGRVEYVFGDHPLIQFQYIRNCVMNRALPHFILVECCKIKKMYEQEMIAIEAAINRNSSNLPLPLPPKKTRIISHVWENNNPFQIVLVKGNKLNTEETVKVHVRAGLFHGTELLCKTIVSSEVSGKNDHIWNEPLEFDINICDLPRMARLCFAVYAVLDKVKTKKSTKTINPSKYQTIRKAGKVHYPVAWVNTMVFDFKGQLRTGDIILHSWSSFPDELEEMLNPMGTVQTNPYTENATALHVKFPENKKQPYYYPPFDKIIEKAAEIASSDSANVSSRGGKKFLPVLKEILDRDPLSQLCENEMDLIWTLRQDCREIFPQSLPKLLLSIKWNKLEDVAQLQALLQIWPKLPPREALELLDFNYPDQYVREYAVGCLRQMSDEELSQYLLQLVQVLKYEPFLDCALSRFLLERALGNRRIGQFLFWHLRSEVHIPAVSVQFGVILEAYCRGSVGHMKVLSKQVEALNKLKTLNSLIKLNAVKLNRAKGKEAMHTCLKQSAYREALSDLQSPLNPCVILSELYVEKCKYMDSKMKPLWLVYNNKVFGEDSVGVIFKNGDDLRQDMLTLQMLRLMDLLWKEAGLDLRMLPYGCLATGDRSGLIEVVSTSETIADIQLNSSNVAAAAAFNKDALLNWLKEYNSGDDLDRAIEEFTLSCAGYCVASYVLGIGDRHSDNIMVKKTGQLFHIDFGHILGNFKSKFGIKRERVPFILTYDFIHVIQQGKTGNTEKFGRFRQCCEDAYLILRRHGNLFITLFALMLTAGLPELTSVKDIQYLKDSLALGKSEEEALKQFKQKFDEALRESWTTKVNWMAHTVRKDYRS
# [28] = Protein binding in rat plasma at 1 uM by LC-MS/MS analysis; type: ADME, cell-free; settings: read-out: PPB
smiles,measurement,setting,value
C[C@H](Nc1ncnc(N)c1C#N)c1nn2ccc(C#N)c2c(=O)n1-c1ccccc1,"Papp at 5 h, 20 µM",[1],2.8 ×10⁻⁶ cm/s
same,"metabolised at 0.5 h, 5 µM",[2],16%
same,IC50,[3],> 25 µM
same,Vd,[4],1.2 L/kg
same,IC50,[5],> 25 µM
same,fraction unbound at 1 µM,[6],0.35 to 0.4
same,fraction unbound at 1 µM,[7],0.35 to 0.4
same,bioavailability,[8],101%
same,IC50,[9],8.2 µM
same,IC50,[10],> 25 µM
same,half-life,[11],3.1 h
same,clearance,[12],9.6 mL/min/kg
same,IC50,[13],0.0026 µM
same,fraction unbound at 1 µM,[14],0.046 to 0.05
same,ED50,[15],0.13 mg/kg
same,AUC,[16],1730 ng·h/mL
same,clearance,[17],1.4 mL/min/kg
same,half-life,[18],10.2 h
same,IC50,[19],> 25 µM
same,Vd,[20],2.6 L/kg
same,"metabolised at 0.5 h, 5 µM",[21],20%
same,Activity,[22],Dose-dependent effect
same,ED50,"[22]; po, read-out: ID50 (the source's name)",0.16 mg/kg
same,"remaining at 24 h, 5 µM",[23],100%
same,AUC,[24],9440 ng·h/mL
same,IC50,[25],> 25 µM
same,bioavailability,[26],98%
same,IC50,[27],0.094 µM
same,fraction unbound at 1 µM,[28],0.35 to 0.4
